From ChEMBL document CHEMBL1177650, “Synthesis, structural elucidation and in vitro antiparasitic activity against Trypanosoma cruzi and Leishmania chagasi parasites of novel tetrahydro-1-benzazepine derivatives” (Bioorg Med Chem, 2010)

Assays:
Leishmania chagasi [1] = assay: Antileishmanial activity against Leishmania chagasi MHOM/BR/74/PP75 amastigotes infected in human THP1 cells after 5 days by Giemsa staining; format: functional, organism-based; settings: MHOM/BR/74/PP75, THP-1, 120 h
Outline: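 THP-1 cells (RPMI, 5% hiSBF, 37 °C, 5% CO2) transformed, then infected 24 h with late-phase L. chagasi promastigotes at parasite:cell 10:1. Treated with compound dilutions (top 100 μM) 5 days at 37 °C, 5% CO2, medium changed once after 3 days. Infected cells counted per 300 cells on methanol-fixed Giemsa slides; IC50/IC90 by sigmoidal regression; triplicates, repeated twice.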

[2] = Selectivity index, CC50 for african green monkey Vero cells to IC50 for Trypanosoma cruzi 320I01 amastigotes; format: functional
Outline: (§1)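 Selectivity index computed as CC50 in Vero cells divided by IC50 against the T. cruzi stage named in the line.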

[3] = Cytotoxicity against human THP1 cells after 72 hrs by MTT assay; format: cell-based; settings: THP-1 cells
Outline: (§2)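 Vero or transformed THP-1 cells incubated with compound (0.3–300 μM) 72 h at 37 °C, 5% CO2; untreated controls. MTT read-out, formazan OD at 580 nm; % cytotoxicity = 100 × (OD control − OD treated)/OD control. CC50/CC90 by sigmoidal regression; triplicates, repeated twice. DMSO stocks 100× concentrated, diluted in medium.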

[4] = Selectivity index, CC50 for human THP1 cells to IC50 for Leishmania chagasi MHOM/BR/74/PP75 promastigotes; format: functional, THP-1
Outline: (§3)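 Selectivity index computed as CC50 in THP-1 cells divided by IC50 against the L. chagasi stage named in the line.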

[5] = Selectivity index, CC50 for african green monkey Vero cells to IC50 for Trypanosoma cruzi 320I01 epimastigote; format: functional; outline: as §1
[6] = Cytotoxicity against african green monkey Vero cells after 72 hrs by MTT assay; format: cell-based; settings: chlorocebus sabaeus; outline: as §2
[7] = Selectivity index, CC50 for human THP1 cells to IC50 for Leishmania chagasi MHOM/BR/74/PP75 amastigotes; format: functional, THP-1; outline: as §3
Leishmania chagasi [8] = assay: Antileishmanial activity against Leishmania chagasi MHOM/BR/74/PP75 promastigotes after 72 hrs by haemocytometry; format: functional, organism-based; settings: MHOM/BR/74/PP75, 72 h
Outline: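 Late-phase L. chagasi promastigotes, grown at 28 °C in RPMI 1640 with hemin, HEPES and 10% hiSBF, exposed to threefold serial dilutions (0.3–100 μM) for 72 h at 28 °C; untreated controls. Growth inhibition from haemocytometer counts; IC50/IC90 by sigmoidal regression; triplicates, repeated twice.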

Trypanosoma cruzi [9] = assay: Antitrypanosomal activity against Trypanosoma cruzi 320I01 amastigotes infected in african green monkey Vero cells after 5 days by Giemsa staining; format: functional, organism-based; settings: 320I01, Vero, 120 h
Outline: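 Vero cells (RPMI, 5% hiSBF, 37 °C, 5% CO2) infected 24 h with tissue-derived T. cruzi trypomastigotes at parasite:cell 10:1. Compound dilutions (top 100 μM) applied 5 days at 37 °C, 5% CO2, medium changed once at day 3. Infected cells scored per 300 cells on methanol-fixed Giemsa preparations; IC50/IC90 by sigmoidal regression; triplicates, two experiments.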

Trypanosoma cruzi [10] = assay: Antitrypanosomal activity against Trypanosoma cruzi 320I01 epimastigotes after 72 hrs by haemocytometry; format: functional, organism-based; settings: 320I01, 72 h
Outline: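 Late-phase T. cruzi epimastigotes cultured in LIT medium with hiFCS at 28 °C; threefold serial dilutions (0.3–100 μM) for 72 h at 28 °C, untreated controls. Parasites counted in a haemocytometer; IC50/IC90 by sigmoidal regression; each concentration in triplicate, two experiments.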

| IC50 (Leishmania chagasi [1]) [µM] | IC90 (Leishmania chagasi [1]) [µM] | IC50 (Leishmania chagasi [8]) [µM] | IC90 (Leishmania chagasi [8]) [µM] | IC50 (Trypanosoma cruzi [9]) [µM] | IC90 (Trypanosoma cruzi [9]) [µM] | IC50 (Trypanosoma cruzi [10]) [µM] | IC90 (Trypanosoma cruzi [10]) [µM] | Compound | Selectivity Index [2] | CC50 at 72 h [3] [µM] | CC90 at 72 h [3] [µM] | Selectivity Index [4] | Selectivity Index [5] | CC50 at 72 h [6] [µM] | CC90 at 72 h [6] [µM] | Selectivity Index [7] |
| --- | --- | --- | --- | --- | --- | --- | --- | --- | --- | --- | --- | --- | --- | --- | --- | --- |
| > 100 | > 100 | > 100 | > 100 | > 100 | > 100 | > 100 | > 100 | c1ccc([C@@H]2C[C@@H]3Cc4ccccc4N2O3)cc1 (relative stereo) | >3 | > 300 | > 300 | >3 | >3 | > 300 | > 300 | >3 |
| > 100 | > 100 | 15.7 | 34.7 | > 100 | > 100 | 26.9 | > 100 | FC(F)(F)Oc1ccc2c(c1)C[C@H]1C[C@@H](c3ccccc3)N2O1 (relative stereo) | >3 | > 300 | > 300 | >19 | >11 | > 300 | > 300 | >3 |
| > 100 | > 100 | 25.5 | 54.9 | 56.4 | 43.6 | 23.4 | > 100 | Brc1ccc2c(c1)C[C@H]1C[C@@H](c3ccccc3)N2O1 (relative stereo) | >5 | > 300 | > 300 | >11 | >12 | > 300 | > 300 | >3 |
